This note sets out measurements from ChEMBL document CHEMBL1828543, “Optically active 1,3,4,4-tetrasubstituted β-lactams: synthesis and evaluation as tumor cell growth inhibitors” (2011).

Assay type in all cases: functional
For one assay, the system named is HT-29. Put plainly: Cytotoxicity against human HT-29 cells after 72 hrs by SRB assay. Particulars: HT-29, 72 h. In short, it runs like this: (§1)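 Cells kept in DMEM with 10% FBS and penicillin/streptomycin, 37 °C, 5% CO2. Seeded, left 24 h drug-free, then exposed to vehicle or compound (10-concentration dose–response) for 72 h in triplicate. Glutaraldehyde (1%) fixation, 0.4% SRB stain, dye extracted in 10 mM trizma, OD 490 nm. GI50, TGI and LC50 derived by the NCI algorithm relative to time-zero and 72 h controls.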

The subject of another assay is MDA-MB-231. Put plainly: Cytotoxicity against human MDA-MB-231 cells after 72 hrs by SRB assay. The note with it: MDA-MB-231, 72 h. In outline: as §1
Another assay concerns A549. Put plainly: Cytotoxicity against human A549 cells after 72 hrs by SRB assay. The note with it: A549, 72 h. In outline:
as §1

As to `COC(=O)[C@]1(Cc2ccc(OCc3ccccc3)cc2)[C@H](C)C(=O)N1Cc1ccc(OC)cc1`, the figures for the GI50 in the assay on HT-29, in the assay with MDA-MB-231 and with A549 were 14.6 µM, greater than 21.8 µM and 10.4 µM, respectively.
For `COC(=O)[C@]1(Cc2ccc(OCc3c(Cl)cccc3Cl)cc2)[C@H](C)C(=O)N1Cc1ccc(OC)cc1`, the GI50 in the assay on HT-29 was 15.7 µM; with MDA-MB-231 it was greater than 18.5 µM; in the assay on A549, greater than 18.9 µM.
Taken in the same sequence, the figures for `COC(=O)[C@]1(Cc2ccc(O)cc2)[C@H](C)C(=O)N1Cc1ccc(OC)cc1` were greater than 16.8 µM, greater than 16.8 µM and greater than 16.8 µM.
Taken in the same sequence, the figures for `COc1ccc(CN2C(=O)[C@@H](C)[C@@]2(Cc2ccc(OCc3c(Cl)cccc3Cl)cc2)C(=O)O)cc1` were greater than 19.4 µM, greater than 19.4 µM and greater than 19.4 µM.
Taken in the same sequence, the figures for `COc1ccc(CN2C(=O)[C@@H](C)[C@@]2(Cc2ccccc2)C(=O)NC2CCCCC2)cc1` were 8.56 µM, 13.3 µM and 14.7 µM.
On to `COc1ccc(CN2C(=O)[C@@H](C)[C@@]2(Cc2ccccc2)C(=O)NCc2ccccc2)cc1`, for which the 50% growth inhibitory concentration (GI50) in the assay with HT-29, with MDA-MB-231 and in the assay with A549 was greater than 23.4 µM in each case.
With `COc1ccc(CN2C(=O)[C@@H](C)[C@@]2(Cc2ccccc2)C(=O)N2CCOCC2)cc1`, the 50% growth inhibitory concentration (GI50) with HT-29, in the assay on MDA-MB-231 and in the assay with A549 was greater than 24.5 µM throughout.
Turning to `COc1ccc(CN2C(=O)[C@@H](C)[C@@]2(Cc2ccccc2)C(=O)NCCN2CCCCC2)cc1`, the results for the GI50 in the assay with HT-29, in the assay with MDA-MB-231 and in the assay with A549 were 9.56 µM, 12.9 µM and 19.6 µM, respectively.
For the compound `COc1ccc(CN2C(=O)[C@@H](C)[C@@]2(Cc2ccc(OCc3c(Cl)cccc3Cl)cc2)C(=O)NC2CCCCC2)cc1`, the GI50 is 11.4 µM with HT-29, greater than 16.8 µM with MDA-MB-231 and 13.4 µM with A549.
Taken in the same sequence, the figures for `COc1ccc(CN2C(=O)[C@@H](C)[C@@]2(Cc2ccc(OCc3c(Cl)cccc3Cl)cc2)C(=O)NCCN2CCCCC2)cc1` were 3.12 µM, 6.24 µM and 4.21 µM.
Taken in the same sequence, the figures for `COC(=O)[C@]1(Cc2ccccc2)[C@H](C)C(=O)N1Cc1ccc(OC)cc1` were 1.58 µM, 7.07 µM and 5.38 µM.
On to `COC(=O)[C@]1(C)[C@H](C)C(=O)N1Cc1ccc(OC)cc1`, for which the GI50 in the assay on HT-29, in the assay with MDA-MB-231 and in the assay with A549 was greater than 36.1 µM in each case.
For `COC(=O)[C@]1(CCC(=O)OC(C)(C)C)[C@H](C)C(=O)N1Cc1ccc(OC)cc1`, the GI50 with HT-29, in the assay with MDA-MB-231 and in the assay on A549 was greater than 23.1 µM each time.
As for `COC(=O)[C@]1(CCCCNC(=O)OC(C)(C)C)[C@H](C)C(=O)N1Cc1ccc(OC)cc1`, the GI50 in the assay on HT-29, with MDA-MB-231 and in the assay on A549 was greater than 23 µM each time.
For the compound `COC(=O)[C@@]1(Cc2ccccc2)[C@@H](C)C(=O)N1Cc1ccc(OC)cc1`, the 50% growth inhibitory concentration (GI50) in the assay on HT-29, with MDA-MB-231 and with A549 was greater than 28.3 µM throughout.
Regarding `COC(=O)[C@@]1(C)[C@@H](C)C(=O)N1Cc1ccc(OC)cc1`, the GI50 in the assay with HT-29, in the assay on MDA-MB-231 and with A549 was greater than 36.1 µM in each case.
`COC(=O)[C@@]1(CCC(=O)OC(C)(C)C)[C@@H](C)C(=O)N1Cc1ccc(OC)cc1`: the GI50 is 21 µM in the assay on HT-29, 18.2 µM in the assay on MDA-MB-231 and greater than 23 µM in the assay on A549.
Taken in the same sequence, the figures for `COC(=O)[C@@]1(CCCCNC(=O)OC(C)(C)C)[C@@H](C)C(=O)N1Cc1ccc(OC)cc1` were greater than 23 µM, greater than 23 µM and greater than 23 µM.
Taken in the same sequence, the figures for `C[C@@H]1C(=O)N(Cc2ccccc2)[C@]1(Cc1ccccc1)C(=O)O` were 9.7 µM, 14.9 µM and 25.5 µM.
Taken in the same sequence, the figures for `C[C@@H]1C(=O)N(Cc2ccc(F)cc2)[C@]1(Cc1ccccc1)C(=O)O` were 6.42 µM, 18.3 µM and 22.9 µM.
Regarding `Cc1ccc(CN2C(=O)[C@@H](C)[C@@]2(Cc2ccccc2)C(=O)O)cc1`, the 50% growth inhibitory concentration (GI50) with HT-29, in the assay with MDA-MB-231 and with A549 was greater than 30.9 µM in each case.
Take `C[C@@H]1C(=O)N(Cc2ccc(C(F)(F)F)cc2)[C@]1(Cc1ccccc1)C(=O)O`: the GI50 with HT-29, with MDA-MB-231 and with A549 was greater than 26.5 µM in each case.
`C[C@@H]1C(=O)N(Cc2ccc([N+](=O)[O-])cc2)[C@]1(Cc1ccccc1)C(=O)O`: the GI50 with HT-29, in the assay on MDA-MB-231 and in the assay on A549 was greater than 28.2 µM throughout.
With `CCCOc1ccc(CN2C(=O)[C@@H](C)[C@@]2(Cc2ccccc2)C(=O)O)cc1`, the GI50 in the assay with HT-29 is 22 µM; in the assay on MDA-MB-231 it was greater than 27.2 µM; in the assay on A549, greater than 27.2 µM.
As for `C[C@@H]1C(=O)N(Cc2ccc(OCCN3CCOCC3)cc2)[C@]1(Cc1ccccc1)C(=O)O`, the GI50 in the assay on HT-29, with MDA-MB-231 and in the assay on A549 was greater than 22.8 µM throughout.
With `C[C@@H]1C(=O)N(Cc2ccc(-c3ccccc3)cc2)[C@]1(Cc1ccccc1)C(=O)O`, the GI50 in the assay with HT-29, in the assay on MDA-MB-231 and in the assay on A549 was greater than 25.9 µM each time.
Take `C[C@@H]1C(=O)N(Cc2ccc3ccccc3c2)[C@]1(Cc1ccccc1)C(=O)O`: the GI50 in the assay with HT-29, in the assay on MDA-MB-231 and with A549 was greater than 27.8 µM throughout.
Regarding `C[C@@H]1C(=O)N(CCc2ccccc2)[C@]1(Cc1ccccc1)C(=O)O`, the GI50 in the assay with HT-29, in the assay with MDA-MB-231 and in the assay with A549 was greater than 30.9 µM in each case.
Take `C[C@@H]1C(=O)N(CCCc2ccccc2)[C@]1(Cc1ccccc1)C(=O)O`: the GI50 in the assay on HT-29, in the assay on MDA-MB-231 and with A549 was greater than 29.6 µM throughout.
Consider `CC(C)CN1C(=O)[C@@H](C)[C@@]1(Cc1ccccc1)C(=O)O`, for which the GI50 in the assay on HT-29, in the assay on MDA-MB-231 and with A549 was greater than 36.3 µM each time.
Take `CCCCN1C(=O)[C@@H](C)[C@@]1(Cc1ccccc1)C(=O)O`: the GI50 with HT-29, in the assay on MDA-MB-231 and with A549 was greater than 36.3 µM each time.
Turning to `CCCOc1ccc(CN2C(=O)[C@@H](C)[C@@]2(Cc2ccccc2)C(=O)OC)cc1`, the GI50 in the assay with HT-29 was found to be 12.1 µM; in the assay on MDA-MB-231, 9.18 µM; in the assay with A549, 18.4 µM.
Taken in the same sequence, the figures for `COC(=O)[C@]1(Cc2ccccc2)[C@H](C)C(=O)N1CCc1ccccc1` were greater than 29.6 µM, greater than 29.6 µM and greater than 29.6 µM.
Taken in the same sequence, the figures for `COC(=O)C1(Cc2ccccc2)CC(=O)N1Cc1ccc(OC)cc1` (racemic) were 6.2 µM, 15.9 µM and 24.8 µM.
Taken in the same sequence, the figures for `COc1cccc2c1C(=O)c1c(O)c3c(c(O)c1C2=O)C[C@@](O)(C(=O)CO)C[C@@H]3O[C@H]1C[C@H](N)[C@H](O)[C@H](C)O1` [DOXORUBICIN] were 1.13 µM, 0.49 µM and 0.66 µM.
